Test results: ChEMBL document CHEMBL1687749, “Beijing genotype of Mycobacterium tuberculosis is significantly associated with high-level fluoroquinolone resistance in Vietnam” (2009)
In brackets after ≈: the same amount, converted by molar mass.

Columns and labels:
Type in all cases: functional
[1] = system: Mycobacterium tuberculosis; assay: Antimycobacterial activity against fluoroquinolone-resistant Mycobacterium tuberculosis Beijing genotype isolates without carrying multiple mutation and harboring gyrA A90V mutant gene
In short: (§1)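 Ofloxacin MIC was determined on the first 65 FQ-resistant clinical isolates, and 64 regrew on subculture. Resistance was defined by the WHO 1% proportion method on Lowenstein-Jensen medium with ofloxacin at 2 μg/ml. Mutations were assigned by gyrA/gyrB sequencing and Beijing genotype by spoligotyping. The value is the median MIC per mutation, excluding isolates with multiple mutations or sequencing heteropeaks.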

[2] = system: Mycobacterium tuberculosis; assay: Antimycobacterial activity against fluoroquinolone-resistant Mycobacterium tuberculosis Beijing genotype isolates without carrying multiple mutation and harboring gyrA D94A mutant gene; in short: as §1
[3] = system: Mycobacterium tuberculosis; assay: Antimycobacterial activity against fluoroquinolone-resistant Mycobacterium tuberculosis Beijing genotype isolates without carrying multiple mutation and harboring gyrA D94G mutant gene; in short: as §1
[4] = system: Mycobacterium tuberculosis; assay: Antimycobacterial activity against fluoroquinolone-resistant Mycobacterium tuberculosis Beijing genotype isolates without carrying multiple mutation and harboring gyrA D94N mutant gene; in short: as §1
[5] = system: Mycobacterium tuberculosis; assay: Antimycobacterial activity against fluoroquinolone-resistant Mycobacterium tuberculosis Beijing genotype isolates without carrying multiple mutation and harboring gyrA D94Y mutant gene; in short: as §1
[6] = system: Mycobacterium tuberculosis; assay: Antimycobacterial activity against fluoroquinolone-resistant Mycobacterium tuberculosis Beijing genotype isolates without carrying multiple mutation and harboring gyrB D500N mutant gene; in short: as §1
[7] = system: Mycobacterium tuberculosis; assay: Antimycobacterial activity against fluoroquinolone-resistant Mycobacterium tuberculosis Beijing genotype isolates without carrying multiple mutation and harboring gyrB D540D mutant gene; in short: as §1
[8] = system: Mycobacterium tuberculosis; assay: Antimycobacterial activity against fluoroquinolone-resistant Mycobacterium tuberculosis Beijing genotype isolates without carrying mutation; in short: as §1
[9] = system: Mycobacterium tuberculosis; assay: Antimycobacterial activity against fluoroquinolone-resistant Mycobacterium tuberculosis Beijing genotype isolates without carrying multiple mutation and harboring gyrB A90V and T539P mutant genes
[10] = system: Mycobacterium tuberculosis; assay: Antimycobacterial activity against mixture of fluoroquinolone-resistant and sensitive Mycobacterium tuberculosis Beijing genotype isolates carrying heteropeaks upon sequencing at mutation site and harboring gyrA A90V mutant gene
In short: (§2)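 Ofloxacin MIC was determined on isolates from the first 65 FQ-resistant clinical isolates, screened by the WHO 1% proportion method on Lowenstein-Jensen medium with ofloxacin at 2 μg/ml. Beijing genotype was assigned by spoligotyping.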

[11] = system: Mycobacterium tuberculosis; assay: Antimycobacterial activity against mixture of fluoroquinolone-resistant and sensitive Mycobacterium tuberculosis Beijing genotype isolates carrying heteropeaks upon sequencing at mutation site and harboring gyrA D94A mutant gene; in short: as §2
[12] = system: Mycobacterium tuberculosis; assay: Antimycobacterial activity against mixture of fluoroquinolone-resistant and sensitive Mycobacterium tuberculosis Beijing genotype isolates carrying heteropeaks upon sequencing at mutation site and harboring gyrA D94G mutant gene; in short: as §2
[13] = system: Mycobacterium tuberculosis; assay: Antimycobacterial activity against mixture of fluoroquinolone-resistant and sensitive Mycobacterium tuberculosis Beijing genotype isolates carrying heteropeaks upon sequencing at mutation site and harboring gyrA D94N mutant gene; in short: as §2
[14] = system: Mycobacterium tuberculosis; assay: Antimycobacterial activity against mixture of fluoroquinolone-resistant and sensitive Mycobacterium tuberculosis Beijing genotype isolates carrying heteropeaks upon sequencing at mutation site and harboring gyrA D94Y mutant gene; in short: as §2
[15] = system: Mycobacterium tuberculosis; assay: Antimycobacterial activity against mixture of fluoroquinolone-resistant and sensitive Mycobacterium tuberculosis Beijing genotype isolates carrying heteropeaks upon sequencing at mutation site and harboring gyrA G88A mutant gene; in short: as §2
[16] = system: Mycobacterium tuberculosis; assay: Antimycobacterial activity against mixture of fluoroquinolone-resistant and sensitive Mycobacterium tuberculosis Beijing genotype isolates carrying heteropeaks upon sequencing at mutation site and harboring gyrB D500N mutant gene; in short: as §2
[17] = system: Mycobacterium tuberculosis; assay: Antimycobacterial activity against mixture of fluoroquinolone-resistant and sensitive Mycobacterium tuberculosis Beijing genotype isolates carrying heteropeaks upon sequencing at mutation site and harboring gyrB D540D mutant gene; in short: as §2
[18] = system: Mycobacterium tuberculosis; assay: Antimycobacterial activity against mixture of fluoroquinolone-resistant and sensitive Mycobacterium tuberculosis Beijing genotype isolates carrying heteropeaks upon sequencing; in short: as §2
[19] = system: Mycobacterium tuberculosis; assay: Antimycobacterial activity against mixture of fluoroquinolone-resistant and sensitive Mycobacterium tuberculosis Beijing genotype isolates carrying heteropeaks upon sequencing at mutation site and harboring gyrB A90V and D500A mutant genes; in short: as §2
[20] = system: Mycobacterium tuberculosis; assay: Antimycobacterial activity against mixture of fluoroquinolone-resistant and sensitive Mycobacterium tuberculosis Beijing genotype isolates carrying heteropeaks upon sequencing at mutation site and harboring gyrB A90V and T539P mutant genes; in short: as §2
[21] = system: Mycobacterium tuberculosis; assay: Antimycobacterial activity against mixture of fluoroquinolone-resistant and sensitive Mycobacterium tuberculosis Beijing genotype isolates carrying heteropeaks upon sequencing at mutation site and harboring gyrA A90V and D94A mutant genes; in short: as §2
[22] = system: Mycobacterium tuberculosis; assay: Antimycobacterial activity against mixture of fluoroquinolone-resistant and sensitive Mycobacterium tuberculosis Beijing genotype isolates carrying heteropeaks upon sequencing at mutation site and harboring gyrA A90V and D94G mutant genes; in short: as §2
[23] = system: Mycobacterium tuberculosis; assay: Antimycobacterial activity against mixture of fluoroquinolone-resistant and sensitive Mycobacterium tuberculosis Beijing genotype isolates carrying heteropeaks upon sequencing at mutation site and harboring gyrA D94G and D94A mutant genes; in short: as §2

With `CC1COc2c(N3CCN(C)CC3)c(F)cc3c(=O)c(C(=O)O)cn1c23` (stereo not drawn) [OFLOXACIN] the MIC [1] was 8 µg/mL (≈ 22.1 µM), the MIC [2] was 8 µg/mL (≈ 22.1 µM) and the MIC [3] was 12 µg/mL (≈ 33.2 µM). It also gave an MIC [4] of 12 µg/mL (≈ 33.2 µM), an MIC [5] of 12 µg/mL (≈ 33.2 µM) and an MIC [6] greater than 4 µg/mL. For the same compound, the MIC [7] was 12 µg/mL (≈ 33.2 µM), the MIC [8] was 4 µg/mL (≈ 11.1 µM) and the MIC [9] was greater than 12 µg/mL. It also gave an MIC [10] of 8 µg/mL (≈ 22.1 µM), an MIC [11] of 8 µg/mL (≈ 22.1 µM) and an MIC [12] of 12 µg/mL (≈ 33.2 µM). The MIC [13] was 12 µg/mL (≈ 33.2 µM), the MIC [14] was greater than 12 µg/mL and the MIC [15] was 12 µg/mL (≈ 33.2 µM). It also gave an MIC [16] of 4 µg/mL (≈ 11.1 µM), an MIC [17] of 12 µg/mL (≈ 33.2 µM) and an MIC [18] of 4 µg/mL (≈ 11.1 µM). It also gave an MIC [19] of 8 µg/mL (≈ 22.1 µM), an MIC [20] greater than 12 µg/mL and an MIC [21] of 8 µg/mL (≈ 22.1 µM). For the same compound, the MIC [22] was 12 µg/mL (≈ 33.2 µM) and the MIC [23] was 12 µg/mL (≈ 33.2 µM).
